Measured values from ChEMBL document CHEMBL1148673, “Peptidomimetic C5a receptor antagonists with hydrophobic substitutions at the C-terminus: increased receptor specificity and in vivo activity” (Bioorg Med Chem Lett, 2006).

Legend:
Vasopressin V1a receptor = Vasopressin V1a receptor (Homo sapiens, UniProt P37288); test: Binding affinity to V1a receptor
J774.A1 = test: Inhibition of C5a-induced chemotaxis of mouse J774A.1 cells; format: functional, cell-based
In short: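 Mouse J774A.1 cells; chemotaxis induced by C5a, inhibition measured and IC50 (µM) determined.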

[1] = target: T1, C5a anaphylatoxin chemotactic receptor 1 (Homo sapiens, UniProt P21730); test: Antagonist activity at human C5aR in CD88 transfected RBL cells assessed as inhibition of C5a-induced glucosaminidase release; format: functional, cell-based
T1 sequence (P21730 whole entry): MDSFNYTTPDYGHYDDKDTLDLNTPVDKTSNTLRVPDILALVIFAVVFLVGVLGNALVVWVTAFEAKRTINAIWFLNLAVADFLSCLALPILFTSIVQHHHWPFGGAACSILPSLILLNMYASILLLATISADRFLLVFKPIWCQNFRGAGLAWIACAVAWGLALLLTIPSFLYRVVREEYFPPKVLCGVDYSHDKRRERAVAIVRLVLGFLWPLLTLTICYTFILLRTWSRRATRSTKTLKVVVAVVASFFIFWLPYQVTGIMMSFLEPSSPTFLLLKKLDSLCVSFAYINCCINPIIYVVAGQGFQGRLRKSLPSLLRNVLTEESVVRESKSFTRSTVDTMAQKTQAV
In short: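 Functional antagonism read as inhibition of glucosaminidase release stimulated by C5a from RBL cells transfected with CD88 (RBL+); IC50 in µM.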

[2] = Stability in human liver microsome after 1 hr; format: ADME; settings: liver microsomes, read-out: Stability
In short: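 Compound incubated with human liver microsomes, 1 h at 37 °C; read-out is % of parent remaining.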

[3] = target: T1, C5a anaphylatoxin chemotactic receptor 1; test: Antagonist activity at human C5aR expressed in human PMN cells assessed as inhibition of glucosaminidase release; format: functional, cell-based
[4] = target: T1, C5a anaphylatoxin chemotactic receptor 1; test: Inhibition of C5a binding to human C5aR expressed in HEK293 cells; format: cell-based
CYP3A4 = CYP3A4 (Homo sapiens, UniProt P08684); test: Inhibition of CYP3A4 at 10 uM; format: ADME
Substance-K receptor = target: T2, Substance-K receptor (Homo sapiens, UniProt P21452); test: Binding affinity to NK2 receptor
T2 sequence (P21452 whole entry): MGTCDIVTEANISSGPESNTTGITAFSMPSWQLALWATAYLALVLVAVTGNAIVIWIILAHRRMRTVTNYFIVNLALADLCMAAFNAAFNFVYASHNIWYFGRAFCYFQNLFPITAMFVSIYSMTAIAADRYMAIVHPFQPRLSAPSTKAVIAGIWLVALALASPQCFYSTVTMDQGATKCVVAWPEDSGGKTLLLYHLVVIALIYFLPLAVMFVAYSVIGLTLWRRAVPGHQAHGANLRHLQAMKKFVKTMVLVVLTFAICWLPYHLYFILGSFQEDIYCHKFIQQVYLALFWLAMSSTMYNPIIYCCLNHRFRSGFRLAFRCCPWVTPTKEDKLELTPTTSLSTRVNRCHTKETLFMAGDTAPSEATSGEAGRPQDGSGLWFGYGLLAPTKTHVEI

Melanocortin receptor 4 = Melanocortin receptor 4 (Homo sapiens, UniProt P32245); test: Binding affinity to MC4 receptor
Nociceptin receptor = Nociceptin receptor (Homo sapiens, UniProt P41146); test: Binding affinity to ORL1 receptor
[5] = target: T3, C5a anaphylatoxin chemotactic receptor 1 (Homo sapiens) (UniProt P21730); test: Agonist activity at human C5aR in CD88 transfected RBL cells at 286 uM; format: functional, cell-based
T3 sequence (whole entry): T1 sequence (P21730 whole entry)

Sequence of CYP3A4 (P08684 whole entry): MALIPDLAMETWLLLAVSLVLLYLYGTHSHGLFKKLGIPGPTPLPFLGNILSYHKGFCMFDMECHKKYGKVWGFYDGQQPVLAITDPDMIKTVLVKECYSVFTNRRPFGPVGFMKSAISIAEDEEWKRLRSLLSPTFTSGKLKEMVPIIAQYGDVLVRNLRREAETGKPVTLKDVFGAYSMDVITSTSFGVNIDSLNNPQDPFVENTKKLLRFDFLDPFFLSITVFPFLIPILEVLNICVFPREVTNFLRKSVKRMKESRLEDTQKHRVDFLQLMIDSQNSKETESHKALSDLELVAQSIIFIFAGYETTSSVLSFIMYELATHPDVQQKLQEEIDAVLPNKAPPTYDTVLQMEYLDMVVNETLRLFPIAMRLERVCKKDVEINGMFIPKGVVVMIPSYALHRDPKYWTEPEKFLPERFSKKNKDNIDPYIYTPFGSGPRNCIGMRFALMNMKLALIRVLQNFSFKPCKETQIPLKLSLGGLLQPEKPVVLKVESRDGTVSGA
Sequence of Vasopressin V1a receptor (P37288 whole entry): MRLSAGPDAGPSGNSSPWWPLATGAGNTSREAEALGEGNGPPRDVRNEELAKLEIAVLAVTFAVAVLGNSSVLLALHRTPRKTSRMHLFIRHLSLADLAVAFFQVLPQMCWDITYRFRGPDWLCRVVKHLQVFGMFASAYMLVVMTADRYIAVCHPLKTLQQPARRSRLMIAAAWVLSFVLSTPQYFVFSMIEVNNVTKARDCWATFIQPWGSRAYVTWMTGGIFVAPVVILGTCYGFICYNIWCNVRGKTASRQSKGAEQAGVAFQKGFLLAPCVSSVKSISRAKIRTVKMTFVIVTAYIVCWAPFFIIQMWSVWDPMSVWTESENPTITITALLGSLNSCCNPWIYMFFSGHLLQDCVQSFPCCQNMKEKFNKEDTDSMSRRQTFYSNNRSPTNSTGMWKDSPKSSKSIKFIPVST
Sequence of Nociceptin receptor (P41146 whole entry): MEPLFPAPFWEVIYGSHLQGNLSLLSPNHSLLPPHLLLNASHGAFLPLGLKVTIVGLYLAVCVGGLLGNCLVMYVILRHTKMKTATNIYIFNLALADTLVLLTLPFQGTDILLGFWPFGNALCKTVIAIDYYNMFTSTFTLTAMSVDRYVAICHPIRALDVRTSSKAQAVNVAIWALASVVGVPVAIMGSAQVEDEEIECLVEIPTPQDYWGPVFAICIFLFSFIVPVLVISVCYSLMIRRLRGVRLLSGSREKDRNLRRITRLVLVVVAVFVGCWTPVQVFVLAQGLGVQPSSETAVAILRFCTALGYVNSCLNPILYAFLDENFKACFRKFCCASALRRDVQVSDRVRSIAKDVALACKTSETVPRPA
Sequence of Melanocortin receptor 4 (P32245 whole entry): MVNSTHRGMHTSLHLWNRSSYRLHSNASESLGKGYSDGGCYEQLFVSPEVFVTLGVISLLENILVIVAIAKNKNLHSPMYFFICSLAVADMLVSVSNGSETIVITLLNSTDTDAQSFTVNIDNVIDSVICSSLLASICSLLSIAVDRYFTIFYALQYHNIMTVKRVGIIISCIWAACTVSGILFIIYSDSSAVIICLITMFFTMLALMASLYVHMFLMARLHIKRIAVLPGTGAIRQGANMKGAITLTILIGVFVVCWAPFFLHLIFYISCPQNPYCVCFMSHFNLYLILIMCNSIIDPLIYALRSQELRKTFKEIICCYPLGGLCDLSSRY

CC(C)CC[C@@H](NC(=O)[C@@H]1CCCN1C(=O)[C@H](CCCN)NC(=O)[C@H](Cc1ccccc1)NC(=O)[C@@H]1CC(=O)NC(=O)N1)C(=O)N[C@@H](Cc1ccc(F)cc1)C(=O)N[C@@H](Cc1ccccc1)C(N)=O
IC50 (Vasopressin V1a receptor): 740 nM | IC50 (J774.A1): 420 nM | IC50 [1]: 39 nM | remaining at 1 h [2]: 80% | IC50 [3]: 41 nM | IC50 [4]: 111 nM | inhibition at 10 µM (CYP3A4): 38% | IC50 (Substance-K receptor): 710 nM | IC50 (Melanocortin receptor 4): 13000 nM | IC50 (Nociceptin receptor): > 50000 nM

CC(=O)N[C@@H](Cc1ccccc1)C(=O)N[C@@H](CCCN)C(=O)N1CCC[C@H]1C(=O)N[C@H](CCC(C)C)C(=O)N[C@H](Cc1ccc(Cl)c(Cl)c1)C(=O)N[C@H](Cc1ccccc1)C(N)=O
Activity [5]: 7.2%

CC(=O)N[C@@H](Cc1ccccc1)C(=O)N[C@H]1CCCNC(=O)[C@H](CCCN=C(N)N)NC(=O)[C@H](Cc2c[nH]c3ccccc23)NC(=O)[C@@H](CC2CCCCC2)NC(=O)[C@@H]2CCCN2C1=O
IC50 (J774.A1): 7100 nM | remaining at 1 h [2]: 10% | inhibition at 10 µM (CYP3A4): 77%

CC(=O)N[C@@H](Cc1ccccc1)C(=O)N[C@@H](CCCN)C(=O)N1CCC[C@H]1C(=O)N[C@H](CCC(C)C)C(=O)N[C@H](Cc1csc2ccccc12)C(=O)N[C@H](Cc1ccccc1)C(N)=O
Activity [5]: 0%

CC(=O)N[C@@H](Cc1ccccc1)C(=O)N[C@@H](CCCN)C(=O)N1CCC[C@H]1C(=O)N[C@H](CCC(C)C)C(=O)N[C@H](Cc1c[nH]c2ccccc12)C(=O)N[C@H](Cc1ccccc1)C(N)=O
Activity [5]: 0%

CC(=O)N[C@@H](Cc1ccccc1)C(=O)N[C@@H](CCCN)C(=O)N1CCC[C@H]1C(=O)N[C@H](CCC(C)C)C(=O)N[C@H](Cc1cccc(Cl)c1)C(=O)N[C@H](Cc1ccccc1)C(N)=O
Activity [5]: 1.2%

CC(=O)N[C@@H](Cc1ccccc1)C(=O)N[C@@H](CCCN)C(=O)N1CCC[C@H]1C(=O)N[C@H](CCC(C)C)C(=O)N[C@@H](Cc1cccc(Cl)c1)C(=O)N[C@@H](Cc1ccccc1)C(N)=O
IC50 [1]: 60 nM | remaining at 1 h [2]: 62%

CC(C)CC[C@H](NC(=O)[C@@H]1CCCN1C(=O)[C@H](CCCN)NC(=O)[C@H](Cc1ccccc1)NC(=O)[C@@H]1CC(=O)NC(=O)N1)C(=O)N[C@@H](Cc1ccc(F)cc1)C(=O)N[C@H](Cc1ccccc1)C(N)=O
Activity [5]: 0%

CC(=O)N[C@@H](Cc1ccccc1)C(=O)N[C@@H](CCCN)C(=O)N1CCC[C@H]1C(=O)N[C@H](CCC(C)C)C(=O)N[C@@H](Cc1ccc(F)cc1)C(=O)N[C@@H](Cc1ccccc1)C(N)=O
IC50 [1]: 71 nM | remaining at 1 h [2]: 65%

CC(=O)N[C@@H](Cc1ccccc1)C(=O)N[C@@H](CCCN)C(=O)N1CCC[C@H]1C(=O)N[C@@H](CCC(C)C)C(=O)N[C@H](Cc1ccc(F)cc1)C(=O)N[C@H](Cc1ccccc1)C(N)=O
Activity [5]: 0%
